Results published in PMC11164094 (International Journal of Nanomedicine, 2024).
Converted amounts (≈) assume the structure as drawn.

Key:
[1] = test system: HUA mice; assay: In vivo anti-hyperuricemia study; parameters: species or system KM mice; settings: for serum UA level vs HUA group: gavage once daily, 5 mg/kg FEB, 10 mg/kg OBB, 1, 2, 4 mg/kg OBB-HP-β-CD SDDS
Method in brief: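 KM mice (male, 20 ± 2 g, 4 weeks, SPF) were acclimatised ≥7 days at 24 ± 1°C, n = 10/group. Hyperuricemia was induced daily for 10 days with PO 300 mg/kg i.p. plus HX 300 mg/kg oral. Test compound was gavaged 1 h post-challenge, once daily for 7 days. Kidneys were taken 1 h after the last dose, fixed 24 h in 4% PFA, paraffin-embedded, sectioned at 4 μm, H&E-stained and blind-scored at 200× (n = 3).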

[2] = previous study; cited from earlier work
[3] = Solubility test of OBB in different dissolution media and excipient solutions; assay type: physicochemical; settings: for Solubility: 25°C, shaken 24 h
Method in brief: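 Excess test compound was added to each medium, with solid excipients made up as 25 mg/mL aqueous solutions. Samples were shaken at 90 rpm and 25°C for 24 h to reach equilibrium. They were then centrifuged (9000 ×g, 20 min), and the supernatant was filtered (0.22 µm), diluted and quantified by HPLC. HPLC used a C18 column with methanol-water 70:30 and 0.1% formic acid, isocratic at 1.0 mL/min, 30°C.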

[4] = previous study; cited from earlier work; remark: listed apart in the source
[5] = Appearance and solubility of prepared samples in water; assay type: physicochemical
[6] = Pharmacokinetic study in rats; assay type: in vivo; settings: male, Sprague Dawley, rat, blood, oral, 50 mg/kg
Method in brief: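 Male Sprague Dawley rats (200–240 g) were fasted overnight with free water and dosed in groups of 6. Dose was 50 mg/kg test compound, given p.o. as raw material or as HP-β-CD supersaturated formulation, or i.v. as formulation. Heparinized orbital blood was drawn at 0.083–24 h. Acetonitrile protein precipitation with piperine internal standard; centrifuged 2000 ×g, 10 min; residue redissolved in methanol, filtered; HPLC.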

solubility at 24 h ([3]; artificial gastric fluid) [µg/mL]	Solubility ([3]; artificial intestinal fluid)	Solubility ([3]; water)	appearance after addition of water and sufficient stirring [5]	bioavailability [6] [%]	Compound	renal histopathological damage (H&E) vs HUA group [1]	serum UA level vs HUA group [1]	anti-hyperuricemic activity [2]	safety profile [4]
					Cc1nc(-c2ccc(OCC(C)C)c(C#N)c2)sc1C(=O)O [FEB, febuxostat, reference compound]	effectively ameliorated	significantly decreased		
~0.32 (≈ 0.911 µM)	completely insoluble	completely insoluble	remained cloudy	1.55	COc1ccc2cc3n(c(=O)c2c1OC)CCc1cc2c(cc1-3)OCO2 [OBB, Oxyberberine]	effectively ameliorated	significantly decreased	comparable to the first-line agent febuxostat	favorable safety profile
